Experiment [1] relates to Streptococcus mutans. Nature of the experiment: Antibacterial activity against Streptococcus mutans ATCC 25175 after 24 hrs by broth microdilution method. As to conditions: ATCC 25175, 24 h. (Broth dilution looks for growth in wells or tubes with falling amounts of substance.)
Experiment [2] has as its system Porphyromonas gingivalis. Nature of the experiment: Antibacterial activity against Porphyromonas gingivalis ATCC 33277 after 48 hrs by broth microdilution method. Format: functional. As to conditions: ATCC 33277, 48 h. A digest of the protocol:
(§1)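 Broth microdilution MIC for obligate anaerobes, run in their growth media (Wilkins–Chalgren for F. nucleatum and P. intermedia; supplemented Todd Hewitt broth for P. gingivalis). Inoculum suspended in Brucella broth, final 5 × 10^6 cfu/ml. Twofold dilutions, final 0.12–128 µg/ml. Incubated anaerobically (90% N2/5% H2/5% CO2) at 37 °C for 48 h; MIC is the lowest concentration without turbidity.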

For experiment [3], the system named is Streptococcus mutans. Nature of the experiment: Antibacterial activity against Streptococcus mutans ATCC 25175 after 48 hrs by broth microdilution method. The class given is functional. As to conditions: ATCC 25175, 48 h.
Experiment [4] has as its system Prevotella intermedia. Nature of the experiment: Antibacterial activity against Prevotella intermedia ATCC 25611 after 48 hrs by broth microdilution method. Format: functional. As to conditions: ATCC 25611, 48 h. A digest of the protocol: as §1
In experiment [5] the test system is Fusobacterium nucleatum. Kind of experiment: Antibacterial activity against Fusobacterium nucleatum ATCC 10953 after 48 hrs by broth microdilution method. The class given is functional. As to conditions: ATCC 10953, 48 h. A digest of the protocol:
as §1

In experiment [6] the test system is Streptococcus sanguinis. Kind of experiment: Antibacterial activity against Streptococcus sanguinis ATCC 10556 after 48 hrs by broth microdilution method. The class given is functional. Particulars: ATCC 10556, 48 h.
The subject of experiment [7] is Actinomyces viscosus. Nature of the experiment: Antibacterial activity against Actinomyces viscosus ATCC 15987 after 48 hrs by broth microdilution method. The class given is functional. Particulars: ATCC 15987, 48 h.
For experiment [8], the system named is Streptococcus mutans. Kind of experiment: Antibacterial activity against Streptococcus mutans ATCC 25175 assessed as inhibition of biofilm formation after 18 hrs. Format: functional. A digest of the protocol: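 Single-species S. mutans biofilm grown in flat-bottom polystyrene wells, BHI with 2% sucrose, 6 × 10^7 cfu/ml final, compound twofold 0.12–128 µg/ml, 18 h at 37 °C in 5% CO2. Wells rinsed with PBS pH 7.2, methanol-fixed, stained with 0.1% crystal violet, eluted in 95% ethanol, A595 read. % inhibition relative to untreated control; MBIC50 is the lowest concentration giving ≥50% inhibition.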

The test system of experiment [9] is Streptococcus mutans. Nature of the experiment: Antibacterial activity against Streptococcus mutans ATCC 25175 assessed as decrease in cell viability at 2 time MIC after 60 mins by serial dilution method relative to control. Format: functional. A digest of the protocol: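 S. mutans suspension from an 18 h culture (~1 × 10^9 cfu/ml) diluted 1:20 into phosphate buffer containing compound at 2 × MIC. Incubated 60 min at 37 °C, then serially diluted in saline and plated on BHI agar. Colonies counted after 48 h at 37 °C in 5% CO2; viability given as CFU/ml relative to untreated cells.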

The test system of experiment [10] is Streptococcus sanguinis. Nature of the experiment: Antibacterial activity against Streptococcus sanguinis ATCC 10556 after 24 hrs by broth microdilution method. As to conditions: ATCC 10556, 24 h.
The test system of experiment [11] is Streptococcus mutans. Kind of experiment: Antibacterial activity against Streptococcus mutans ATCC 25175 assessed as increase of cell membrane permeability at 2 time MIC after 60 mins propidium iodide staining by flow cytometry. Format: functional, organism-based. A digest of the protocol:
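Overnight BHI culture of S. mutans washed into 50 mmol/l sodium phosphate pH 7.1 (~1 × 10^9 cfu/ml), diluted 1:20 into buffer with compound at 2 × MIC. Incubated 60 min at room temperature; aliquots diluted in buffer and stained with propidium iodide at 10 µg/ml final on ice. The percentage of PI-stained cells was measured by flow cytometry.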
On the technique in general: Flow cytometry measures light scatter and fluorescence of single cells or particles in a stream.

In experiment [12] the test system is Actinomyces viscosus. Kind of experiment: Antibacterial activity against Actinomyces viscosus ATCC 15987 after 24 hrs by broth microdilution method. Particulars: ATCC 15987, 24 h.
Experiment [13] concerns Streptococcus mutans. Kind of experiment: Antibacterial activity against Streptococcus mutans ATCC 25175 assessed as 280 nm absorbing material release at 2 time MIC after 60 mins by spectrophotometric analysis. The class given is functional, organism-based. A digest of the protocol: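 S. mutans prepared in 50 mmol/l phosphate pH 7.1 (~1 × 10^9 cfu/ml) was exposed to compound at 2 × MIC for 60 min at 37 °C. Supernatant taken after centrifugation (10,000 g, 10 min) and read at A280. Release is expressed as % of a total-release control made by lysozyme treatment (100 µg/ml, 60 min, 37 °C) plus sonication.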

The test system of experiment [14] is Streptococcus mutans. Kind of experiment: Ratio of compound MIC to bakuchiol MIC for Streptococcus mutans ATCC 25175. Format: functional.
The subject of experiment [15] is Prevotella intermedia. Kind of experiment: Ratio of compound MIC to bakuchiol MIC for Prevotella intermedia ATCC 25611. Format: functional.
Experiment [16] concerns Streptococcus sanguinis. Kind of experiment: Ratio of compound MIC to bakuchiol MIC for Streptococcus sanguinis ATCC 10556. The class given is functional.
Experiment [17] relates to Fusobacterium nucleatum. Nature of the experiment: Ratio of compound MIC to bakuchiol MIC for sFusobacterium nucleatum ATCC 10953. The class given is functional.
Experiment [18] relates to Actinomyces viscosus. Nature of the experiment: Ratio of compound MIC to bakuchiol MIC for Actinomyces viscosus ATCC 15987. The class given is functional.
Experiment [19] relates to Porphyromonas gingivalis. Kind of experiment: Ratio of compound MIC to bakuchiol MIC for Porphyromonas gingivalis ATCC 33277. The class given is functional.
The test system of experiment [20] is Streptococcus mutans. Kind of experiment: Ratio of compound MBIC50 to bakuchiol MBIC50 for Streptococcus mutans ATCC 25175. Format: functional. A digest of the protocol: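 MBIC50 from crystal-violet S. mutans biofilm assay (BHI + 2% sucrose, 18 h, 37 °C, 5% CO2, A595 read) for each compound, divided by the bakuchiol MBIC50 from the same assay.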

Values after ≈ are worked out from the molar mass of the structure shown. Active and inactive are the calls of the source.

On to `CC(C)=CCCC(C)(/C=C/c1ccc(O)cc1)/C=C/c1ccc(O)cc1`, for which the MIC in the experiment on Streptococcus mutans [1] is 0.5 µg/mL (≈ 1.43 µM); against Porphyromonas gingivalis [2] it was 0.25 µg/mL (≈ 0.717 µM); in the experiment with Prevotella intermedia [4] it was 0.25 µg/mL (≈ 0.717 µM); against Fusobacterium nucleatum [5] it was more than 128 µg/mL; in the experiment on Streptococcus sanguinis [10], 0.25 µg/mL (≈ 0.717 µM); in the experiment with Actinomyces viscosus [12], 0.5 µg/mL (≈ 1.43 µM). The MBC in the experiment with Porphyromonas gingivalis [2] is 1 µg/mL (≈ 2.87 µM); against Streptococcus mutans [3] it was 1 µg/mL (≈ 2.87 µM); in the experiment on Prevotella intermedia [4] it was 1 µg/mL (≈ 2.87 µM); against Fusobacterium nucleatum [5], more than 128 µg/mL; against Streptococcus sanguinis [6], 1 µg/mL (≈ 2.87 µM); with Actinomyces viscosus [7] it was 1 µg/mL (≈ 2.87 µM). The MBIC50 in the experiment on Streptococcus mutans [8] amounted to 1 µg/mL. Moreover, the Activity with Streptococcus mutans [9] is on record as more than 80%. In addition, the result in the experiment with Streptococcus mutans [11] and in the experiment on Streptococcus mutans [13] was Active.

`COc1ccc(/C=C/[C@@](C)(/C=C/c2ccc(O)cc2)CCC=C(C)C)cc1`: the minimum inhibitory concentration (MIC) in the experiment on Streptococcus mutans [1] came out at 1 µg/mL (≈ 2.76 µM); against Porphyromonas gingivalis [2], 0.5 µg/mL (≈ 1.38 µM); in the experiment with Prevotella intermedia [4], 2 µg/mL (≈ 5.52 µM); in the experiment on Fusobacterium nucleatum [5] it was 8 µg/mL (≈ 22.1 µM); against Streptococcus sanguinis [10], 2 µg/mL (≈ 5.52 µM); in the experiment with Actinomyces viscosus [12], 2 µg/mL (≈ 5.52 µM). Also, the MBC with Porphyromonas gingivalis [2] came to 1 µg/mL (≈ 2.76 µM); against Streptococcus mutans [3], 2 µg/mL (≈ 5.52 µM); in the experiment with Prevotella intermedia [4], 4 µg/mL (≈ 11 µM); in the experiment with Fusobacterium nucleatum [5], 8 µg/mL (≈ 22.1 µM); against Streptococcus sanguinis [6], 2 µg/mL (≈ 5.52 µM); against Actinomyces viscosus [7], 2 µg/mL (≈ 5.52 µM). Besides, the Ratio with Streptococcus mutans [14] stood at 2; in the experiment with Prevotella intermedia [15], 2; in the experiment with Streptococcus sanguinis [16], 2; in the experiment with Fusobacterium nucleatum [17], 0.25; with Actinomyces viscosus [18] it was 2; in the experiment on Porphyromonas gingivalis [19], 2. Besides, the MBIC50 in the experiment on Streptococcus mutans [8] was 2 µg/mL. In addition, in the experiment with Streptococcus mutans [9], the Activity is more than 80%. Further, the result in the experiment on Streptococcus mutans [11] and in the experiment with Streptococcus mutans [13] was Active.

In the case of `CC(C)=CCC[C@](C)(/C=C/c1ccc(O)cc1)/C=C/c1ccc(F)cc1`, the MIC was 4 µg/mL (≈ 11.4 µM) in the experiment on Streptococcus mutans [1]; 2 µg/mL (≈ 5.71 µM) in the experiment on Porphyromonas gingivalis [2]; 2 µg/mL (≈ 5.71 µM) against Prevotella intermedia [4]; more than 128 µg/mL against Fusobacterium nucleatum [5]; 4 µg/mL (≈ 11.4 µM) in the experiment with Streptococcus sanguinis [10]; 4 µg/mL (≈ 11.4 µM) against Actinomyces viscosus [12]. For the same compound, in the experiment on Streptococcus mutans [20], the Ratio was determined as 2. In addition, the minimal bactericidal concentration (MBC) is 4 µg/mL (≈ 11.4 µM) against Porphyromonas gingivalis [2]; 4 µg/mL (≈ 11.4 µM) against Streptococcus mutans [3]; 4 µg/mL (≈ 11.4 µM) in the experiment on Prevotella intermedia [4]; more than 128 µg/mL with Fusobacterium nucleatum [5]; 8 µg/mL (≈ 22.8 µM) in the experiment on Streptococcus sanguinis [6]; 8 µg/mL (≈ 22.8 µM) in the experiment on Actinomyces viscosus [7]. In the experiment with Streptococcus mutans [8], the MBIC50 is 8 µg/mL.

For the compound `COc1ccc(/C=C/[C@](C)(/C=C/c2ccc(O)cc2)CCC=C(C)C)cc1`, the MIC is 0.5 µg/mL (≈ 1.38 µM) against Streptococcus mutans [1]; 0.25 µg/mL (≈ 0.69 µM) against Porphyromonas gingivalis [2]; 0.5 µg/mL (≈ 1.38 µM) against Prevotella intermedia [4]; 16 µg/mL (≈ 44.1 µM) against Fusobacterium nucleatum [5]; 0.5 µg/mL (≈ 1.38 µM) in the experiment with Streptococcus sanguinis [10]; 0.5 µg/mL (≈ 1.38 µM) with Actinomyces viscosus [12]. For the same compound, the MBC is 0.5 µg/mL (≈ 1.38 µM) with Porphyromonas gingivalis [2]; 1 µg/mL (≈ 2.76 µM) in the experiment on Streptococcus mutans [3]; 1 µg/mL (≈ 2.76 µM) against Prevotella intermedia [4]; 32 µg/mL (≈ 88.3 µM) in the experiment on Fusobacterium nucleatum [5]; 1 µg/mL (≈ 2.76 µM) in the experiment on Streptococcus sanguinis [6]; 1 µg/mL (≈ 2.76 µM) against Actinomyces viscosus [7]. The Ratio with Streptococcus mutans [14], with Prevotella intermedia [15], in the experiment with Streptococcus sanguinis [16], with Fusobacterium nucleatum [17], in the experiment on Actinomyces viscosus [18] and with Porphyromonas gingivalis [19] was 2 throughout. Further, the MBIC50 in the experiment on Streptococcus mutans [8] was 1 µg/mL. Moreover, the Activity in the experiment on Streptococcus mutans [9] is more than 80%. Besides, the result in the experiment on Streptococcus mutans [11] and in the experiment with Streptococcus mutans [13] was Active.

For the compound `C=C[C@@](C)(/C=C/c1ccc(O)cc1)CCC=C(C)C` [BAKUCHIOL], the minimum inhibitory concentration (MIC) against Streptococcus mutans [1] is 1 µg/mL (≈ 3.9 µM); against Porphyromonas gingivalis [2], 1 µg/mL (≈ 3.9 µM); in the experiment with Prevotella intermedia [4], 1 µg/mL (≈ 3.9 µM); with Fusobacterium nucleatum [5], 32 µg/mL (≈ 125 µM); against Streptococcus sanguinis [10], 1 µg/mL (≈ 3.9 µM); against Actinomyces viscosus [12] it was 1 µg/mL (≈ 3.9 µM). Moreover, the MBC came to 1 µg/mL (≈ 3.9 µM) against Porphyromonas gingivalis [2]; 2 µg/mL (≈ 7.8 µM) against Streptococcus mutans [3]; 2 µg/mL (≈ 7.8 µM) in the experiment with Prevotella intermedia [4]; 64 µg/mL (≈ 250 µM) in the experiment with Fusobacterium nucleatum [5]; 2 µg/mL (≈ 7.8 µM) in the experiment on Streptococcus sanguinis [6]; 2 µg/mL (≈ 7.8 µM) with Actinomyces viscosus [7]. The MBIC50 in the experiment with Streptococcus mutans [8] was found to be 4 µg/mL. Besides, the Activity in the experiment with Streptococcus mutans [9] is given as more than 80%. The outcome with Streptococcus mutans [11] and with Streptococcus mutans [13] was Active.

As for `C=C[C@@](C)(/C=C/c1ccc(OC)cc1)CCC=C(C)C`, the MIC with Streptococcus mutans [1] is more than 128 µg/mL; with Porphyromonas gingivalis [2], 32 µg/mL (≈ 118 µM); in the experiment with Prevotella intermedia [4], more than 128 µg/mL; against Fusobacterium nucleatum [5], more than 128 µg/mL; with Streptococcus sanguinis [10], more than 128 µg/mL; in the experiment on Actinomyces viscosus [12], more than 128 µg/mL. Besides, the MBC in the experiment on Porphyromonas gingivalis [2] is 32 µg/mL (≈ 118 µM); with Streptococcus mutans [3], more than 128 µg/mL; in the experiment with Prevotella intermedia [4], more than 128 µg/mL; in the experiment with Fusobacterium nucleatum [5], more than 128 µg/mL; against Streptococcus sanguinis [6], more than 128 µg/mL; in the experiment on Actinomyces viscosus [7] it was more than 128 µg/mL. Moreover, in the experiment with Streptococcus mutans [9], the outcome was inactive. Also, the result in the experiment with Streptococcus mutans [11] and in the experiment with Streptococcus mutans [13] was Active.

By MIC is commonly meant the least concentration at which growth counts as inhibited. A word on the MBC: it is the smallest concentration meeting the test's criterion for killing. A lower MBC goes with greater bactericidal potency.
